# Results collected from several papers.
# Compare with care: the assays were run in different laboratories.
# Target: Platelet-derived growth factor receptor beta (PDGFRB, Homo sapiens, UniProt P09619)
SMILES,test,conditions,measurement,result
Cc1[nH]c(/C=C2\C(=O)Nc3ccc(F)cc32)c(C)c1C(=O)N[C@H]1CCN(C(=O)N(C)C)C1,"enzyme activity, inhibitor",0.1 µM,remaining activity,97%
CCCOc1ccc(OC)c(F)c1C(=O)c1ccc(C(=O)N[C@@H]2CNC[C@H]2NC(=O)c2ccc3[nH]ncc3c2)cc1,"enzyme activity, inhibitor",10 µM,remaining activity,74%
CS(=O)(=O)Nc1cccc(-c2csc(NC(=O)CSc3nc4nccnc4c(=O)n3CCc3ccccc3)n2)c1,"enzyme activity, inhibitor",10 µM,inhibition,7%
O=c1c2ccccc2[nH]c(=S)n1CCN1CCC(=C(c2ccc(F)cc2)c2ccc(F)cc2)CC1,"enzyme activity, inhibitor",0.5 µM,remaining activity,112%
CCCS(=O)(=O)Nc1ccc(F)c(C(=O)c2c[nH]c3ncc(-c4ccc(Cl)cc4)cc23)c1F,"enzyme activity, inhibitor",1 µM,inhibition,< 20%
CN(C)c1ccc(C=C2C(=O)Nc3ccccc32)cc1,"enzyme activity, inhibitor",0.5 µM,remaining activity,85.8%
NS(=O)(=O)c1cc(NC(=O)Cc2ccccc2)ccc1Oc1cccc(Cl)c1,"cell-free assay, competition with immobilised ligand",1 µM,remaining binding,76%
COc1cc2c(cc1OC)-c1[nH]nc(Nc3cccc(F)c3)c1C2,cell-free assay,0.5 µM,remaining signal,45.3%
O=C(Nc1ccc(Oc2ccc(F)cc2)cc1)N1CCc2ncccc2[C@H]1c1ccc(F)cc1,"cell-free assay, competition with immobilised ligand",1 µM,remaining binding,100%
Cc1ccc(Nc2nccc(N(C)c3ccc4c(C)n(C)nc4c3)n2)cc1S(N)(=O)=O,"enzyme activity, inhibitor",10 µM,inhibition,97%
Cn1nc(C(=O)NCc2ccc(C(=O)O)cc2)cc1-c1ccc2[nH]ccc2c1,"cell-free assay, competition with immobilised ligand",0.1 µM,remaining binding,96%
CCN(CC)CCNC(=O)c1c(C)[nH]c(/C=C2\C(=O)Nc3ccc(Cl)cc32)c1C,"enzyme activity, inhibitor",0.5 µM,remaining activity,9.28%
COc1cc2ncnc(Nc3ccc(Oc4ccccc4)c(C)c3C)c2cc1OC,"enzyme activity, inhibitor",1 µM,inhibition,6%
Cc1ccc(NC(=O)c2ccc(CN3CCN(C)CC3)cc2)cc1Nc1nccc(-c2cccnc2)n1,"enzyme activity, inhibitor",0.5 µM,activity vs control,39.1%
CCCOc1ccc([C@H]2[C@H](C(=O)O)[C@@H](c3ccc4c(c3)OCO4)CN2CC(=O)Nc2c(CC)cccc2CC)cc1,"cell-free assay, competition with immobilised ligand",1 µM,remaining binding,100%
C=CC(=O)Nc1cc(Nc2nccc(Nc3cc(Cl)c(F)cc3C(C)(C)O)n2)c(OC)cc1N1CC[C@@H](N(C)C)C1,"enzyme activity, inhibitor",1 µM,inhibition,-2%
O=[N+]([O-])c1cccc2[nH]c(CNc3nc(N4CCOCC4)nc4c3ncn4-c3ccsc3)nc12,"binding, competition with immobilised ligand",10 µM,binding vs control,8.2%
CS(=O)(=O)N1CCCC(NC(=O)[C@H](CCC2CCCCC2)NC(=O)c2ccc(CNc3ncnc4c3nnn4-c3ccccc3)cc2)C1 (some centres unmarked),"cell-free assay, competition with immobilised ligand",0.1 µM,remaining binding,86%
CC(C)(C)c1nc2c(s1)c1nc(N)ncc1c1ccc(NS(=O)(=O)c3c(F)cccc3F)c(F)c12,"enzyme activity, inhibitor, radiometric",1 µM,remaining activity,105%
COc1cc(Cl)c(C(=O)N[C@@H](CN[C@H]2CC[C@@H](N)CC2)Cc2ccc(C#N)cc2)cc1-c1ccc(CN[C@H](C)c2ccc(C)cc2)o1,"enzyme activity, inhibitor",1 µM,remaining activity,95%
COc1cccc(CNC(=O)c2nc3scc(COCc4ccc(C(=O)O)cc4)c3c(=O)[nH]2)c1,"cell-free assay, competition with immobilised ligand",1 µM,remaining binding,99%
Cc1cc(NC(=O)c2cccc3cc(-c4cccc5[nH]nc(N)c45)ccc23)ccc1F,"enzyme activity, inhibitor",0.1 µM,activity vs control,101%
Nc1ncnc2occ(-c3ccc(NC(=O)Nc4cc(C(F)(F)F)ccc4F)cc3)c12,"enzyme activity, inhibitor",20 µM,remaining activity,0%
CC(C)(O)c1cncc(-c2nc3ccc(F)cc3n2C2CC2)c1,"cell-free assay, competition with immobilised ligand",1 µM,remaining binding,100%
O=C(Nc1cnn(-c2csc(C(=O)NC3COC3)c2)c1)Nc1ccccc1Cl,"enzyme activity, inhibitor",5 µM,remaining activity,107%
O=c1cc(-c2cccc3c2Sc2ccccc2S3)oc(N2CCOCC2)c1,"enzyme activity, inhibitor",0.5 µM,remaining activity,102%
Cc1noc([C@H]2C[C@@H](c3ccc(C(F)(F)F)cc3)CN(C(=O)N3CCS(=O)(=O)C3)C2)n1,"cell-free assay, competition with immobilised ligand",1 µM,remaining binding,100%
O=C1Nc2ccc(Cl)cc2C1=Cc1cc(Cl)c(O)c(Cl)c1,cell-free assay,0.5 µM,remaining signal,76.9%
CCN(CC)c1ccc(C2=NNC(=O)CC2C)cc1[N+](=O)[O-] (centres unmarked),"enzyme activity, inhibitor",10 µM,remaining activity,6%
